According to PMC9652097 (Computers in Biology and Medicine, 2022):

Legend:
C. elegans = conditions: cited from earlier work
[1] = DPPH radical scavenging activity; conditions: 37 °C, 30 min, 517 nm
Method in brief: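 Tea leaf solvent-extract fractions (petroleum ether, ethyl acetate, methanol, dichloromethane, methanol-water), each tested at several concentrations. Samples mixed 1:1 with 200 μM DPPH in ethanol, incubated 30 min at 37 °C, A517 read. Scavenging % = (1 − [(A_sample − A_blank)/A_control]) × 100, with control = water plus DPPH and blank = sample plus ethanol. Run three times.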

SARS-CoV-2 M^pro [2] = molecular target: T1, SARS-CoV-2 M^pro (Severe acute respiratory syndrome coronavirus 2, UniProt P0DTD1); conditions: read-out: IC50 of M^pro inhibition; beyotime enhanced inhibition kit; cited from earlier work
SARS-CoV-2 M^pro [3] = molecular target: T1, SARS-CoV-2 M^pro; assay: Surface plasmon resonance; assay type: binding
M^pro = conditions: read-out: IC50 of M^pro inhibition; cited from earlier work

For Zijuanin E, the “extension of lifespan of C. elegans” value (C. elegans) is given as 67.2%.
In the case of `O=C1O[C@H]([C@@H](O)CO)C(O)=C1O` [VC], the “IC50 of DPPH free radical scavenging” value [1] is reported as 1.14 µg/mL.
In the case of `CC(C)=CCc1cc(/C=C2\OC(=O)C(c3cc4c(cc3O)OC(C)(C)CC4)=C2O)ccc1O` [aspulvinone D], the IC50 (SARS-CoV-2 M^pro [2]) is given as 10.3 ± 0.6 µM.
In the case of aspulvinone R, the IC50 (SARS-CoV-2 M^pro [2]) is listed as 7.7 ± 0.6 µM.
For `Oc1cc(O)c2c(c1)O[C@H](c1ccc(O)c(O)c1)[C@H](O)C2` [EC, (−)-epicatechin], the Kd (SARS-CoV-2 M^pro [3]) was 23.9 µM.
In the case of `O=c1c2ccccc2[se]n1-c1ccccc1` [ebselen], the IC50 (M^pro) is listed as 0.04 ± 0.004 µM.
In the case of `CC(C)(O)C1Cc2cc(/C=C3\OC(=O)C(c4cc5c(cc4O)OC(C)(C)C(O)C5)=C3O)ccc2O1` (centres unmarked) [aspulvinone M], the IC50 (SARS-CoV-2 M^pro [2]) is given as 9.4 ± 0.6 µM.
In the case of Zijuanin F, the “extension of lifespan of C. elegans” value (C. elegans) is listed as 56.0%.
